T cruzi growth-1: T. cruzi intracellular proliferation inhibitors, primary screen, cell-based, beta-gal Tulahuen parasites, NIH3T3 host, luminescence; T. cruzi beta-gal in NIH3T3, GalScreen luminescence, 90 h; inhibition, % at 8.34 µM; 77,000 compounds, 5.9% hits; AID 624255, 2012;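 active means mean inhibition above about 93%, with at least 55% of replicates each passing it, limit read from the data, passing the limit was not always enough; inconclusive means only one of those two conditions holds; inactive means neither condition holds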
KDM4C inh: inhibitors of GASC-1 (KDM4C) histone demethylase, primary screen, biochemical, single concentration HTS. Lysine-specific demethylase 4C (Homo sapiens), Q9H3R0. GST-KDM4C 2-372, H3K9me3 peptide, LANCE TR-FRET. inhibition, % at 12.5 µM. 96,000 compounds, 0.15% hits. AID 720574, 2013;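 active means mean replicate inhibition above about 25%, with at least 55% of replicates also reaching it, limit read from the data, passing the limit was not always enough; inconclusive means only one of those two conditions met; inactive means neither condition met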
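Material: GST-tagged GASC-1 (JMJD2C) catalytic fragment, aa 2-372 / Quantity: enzyme final amount 10 nM / Medium: HEPES buffer, pH 7.5, plus ascorbate / Doses: one test concentration per compound / Incubation: 30 min reaction, 60 min detection, RT / Measured by: LANCE TR-FRET / Read-out: inhibition from TR-FRET ratio decrease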
IDH1 mut inh: inhibitors of IDH1 R132H reductase, primary screen, biochemical, plate reader, single point; inhibition, % at 10 µM; 70,000 compounds, 0.18% hits; Isocitrate dehydrogenase [NADP] cytoplasmic (Homo sapiens), O75874; diaphorase/resazurin fluorescence, 60 min; in the data active means inhibition above about 34%; inconclusive means no clear call, values can overlap the other calls; inactive means below about 11%;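 further: 0% = DMSO and 100% = no enzyme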
Target sequence (O75874 whole entry R132H): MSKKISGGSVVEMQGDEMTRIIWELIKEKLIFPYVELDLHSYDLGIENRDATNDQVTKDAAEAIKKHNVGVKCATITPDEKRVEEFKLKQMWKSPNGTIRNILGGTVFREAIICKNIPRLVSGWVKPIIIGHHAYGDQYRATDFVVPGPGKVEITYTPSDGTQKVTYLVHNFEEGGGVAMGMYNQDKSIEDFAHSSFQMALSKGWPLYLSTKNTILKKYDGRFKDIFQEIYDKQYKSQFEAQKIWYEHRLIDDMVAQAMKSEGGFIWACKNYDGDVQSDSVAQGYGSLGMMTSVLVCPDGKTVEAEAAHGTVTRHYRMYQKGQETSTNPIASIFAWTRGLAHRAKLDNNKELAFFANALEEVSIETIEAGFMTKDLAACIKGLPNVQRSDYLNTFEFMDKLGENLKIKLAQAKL
Pf Dd2 inh: P. falciparum Dd2 growth inhibitors, primary screen, SYBR Green fluorescence, single dose replicates. 72 h; hits give low values. activity change, % at 10 µM. 94,000 compounds, 2.3% hits. AID 1159554, 2015; in the data active means activity change below about -80%; inconclusive means no clear call, values can overlap the other calls
T cruzi growth-2: T. cruzi intracellular proliferation inhibitors, confirmation, cell-based, NIH3T3 host, beta-gal parasite, luminescence, cherry-pick; shares compounds with T cruzi growth-1; T. cruzi beta-gal in NIH3T3, GalScreen luminescence, 90 h; inhibition, % at 8.35 µM; 5,600 compounds, 72% hits;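 active means mean replicate inhibition above about 95% and at least 55% of replicates individually reaching it, limit read from the data; inconclusive means only one of the two criteria is met; inactive means neither criterion is met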
T cruzi growth-3: inhibitors of intracellular T. cruzi replication, confirmation, NIH3T3 host cells, beta-gal parasites, cherry-pick, set 2. shares compounds with T cruzi growth-1. T. cruzi beta-gal in NIH3T3, GalScreen luminescence, 90 h. inhibition, % at 2.09 µM. 5,600 compounds, 21% hits;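 active means mean inhibition above about 95%, with at least 55% of replicates also reaching it, limit read from the data; inconclusive means meets just one of the two conditions; inactive means meets neither condition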;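 further: plate controls were neutral control median for no effect and positive control median for full effect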
NIH3T3 tox: cytotoxicity in mouse NIH/3T3 fibroblasts, confirmation, cytotoxicity control for T. cruzi proliferation inhibitor project, cell-based, cherry-pick, single point; shares compounds with T cruzi growth-1; AID 651742, 2012; NIH/3T3 viability, CellTiter-Glo ATP luminescence, 90 h; 5,600 compounds, 14% hits; cytotoxicity (signal decrease), % at 8.35 µM;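 active means mean signal decrease across replicates above about 35% based on untreated-well scatter, with enough replicates individually passing, limit read from the data; inconclusive means no rule stated though some were filed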;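 further: 0% = median of neutral control wells and 100% = median of positive control wells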
3T3 cytotox 2: NIH/3T3 fibroblast cytotoxicity, confirmation, cytotoxicity control, cell-based, cherry-pick, single point, set 2. 5,600 compounds, 56% hits. NIH/3T3 viability, CellTiter-Glo ATP luminescence, 90 h. inhibition, % at 24.9 µM. AID 651744, 2012. shares compounds with T cruzi growth-1;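 active means mean loss of cell viability signal at or above a set limit, and enough replicates individually reaching it; inconclusive means meets only the mean limit or only the replicate share; inactive means meets neither condition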;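 further: 0% = median of neutral control wells and 100% = median of positive control wells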
* marks the source's active call; other numbers are inactive results; u = inconclusive; x = no result shown. An excerpt weighted towards active compounds, which were near 5.8% of everything screened.

SMILES	T cruzi growth-1	KDM4C inh	IDH1 mut inh	Pf Dd2 inh	T cruzi growth-2	T cruzi growth-3	NIH3T3 tox	3T3 cytotox 2
CC(C)(C)S(=O)N1Cc2cc(C(=O)NCCCN3CCOCC3)nc(-c3cccc(C#CCC4CCCC4)c3)c2[C@@H]1CCO (stereo not given in full)	u	-2	-1	-74	100*	82	42*	105*
C[C@H](CO)N1C[C@H](C)[C@@H](CN(C)Cc2ccc3c(c2)OCO3)Oc2cc(-c3cccc(C(=O)N(C)C)c3)ccc2S1(=O)=O	x	-3	0	-71	x	x	x	x
CC(C)NC(=O)N(C)C[C@H]1Oc2ccc(NC(=O)C3CCCCC3)cc2CC(=O)N([C@@H](C)CO)C[C@H]1C	15	1	x	20	x	x	x	x
COc1ccc2c3c([nH]c2c1)[C@@H](CO)N(C(=O)Nc1ccc(F)cc1)CC31CCN(S(=O)(=O)c2ccc(C)cc2)CC1	x	1	x	-71	x	x	x	x
CCCC#Cc1ccc2c(c1)O[C@H](CN(C)S(=O)(=O)c1cccc(F)c1)[C@@H](C)CN([C@H](C)CO)S2(=O)=O	122*	0	1	-2	101*	106*	-3	24*
C[C@@H]1CCCCO[C@H](CN(C)S(=O)(=O)c2cccs2)[C@H](C)CN([C@@H](C)CO)C(=O)c2cc(NC(=O)Nc3ccc(C(F)(F)F)cc3)ccc2O1	u	-1	x	-74	104*	113*	9	4
C[C@H]1CN([C@@H](C)CO)C(=O)c2cc(NC(=O)Cn3cnnn3)ccc2O[C@@H]1CN(C)Cc1ccc(Oc2ccccc2)cc1	44	1	0	2	x	x	x	x
COc1ccc(NC(=O)Nc2ccc3c(c2)C(=O)N([C@@H](C)CO)C[C@@H](C)[C@@H](CN(C)Cc2ccc(-c4ccccc4)cc2)O3)cc1	100*	-3	2	21	104*	108*	55*	84*
COc1ccc(-c2ccc3c(c2)O[C@H](CN(C)C(C)=O)[C@@H](C)CN([C@@H](C)CO)S3(=O)=O)cc1	50	9	0	0	x	x	x	x
CC(=O)NC[C@@H]1[C@H](c2ccccc2)[C@H](CO)N1C(=O)Cc1cccnc1	u	-1	x	-1	-5	-15	0	-16
C[C@@H]1CN([C@H](C)CO)C(=O)c2cccc(NC(=O)c3nc4ccccc4s3)c2O[C@H]1CN(C)Cc1ccc(C(F)(F)F)cc1	96	-1	x	-77	x	x	x	x
O=C(c1cccc(F)c1)N1CC[C@@H]2[C@H]1c1cc(C#Cc3ccc(F)cc3)ccc1N[C@@H]2CO	114*	-2	x	0	108*	91	-2	79*
CCC(=O)NC[C@@H]1[C@H](c2ccc(-c3cccc(F)c3)cc2)[C@H](CO)N1C(=O)CC	u	-1	x	12	12	-19	-8	-10
COc1ccccc1-c1ccc2c(c1)O[C@@H](CN(C)S(=O)(=O)c1ccc(F)cc1)[C@H](C)CN([C@@H](C)CO)S2(=O)=O	108*	-1	0	-82*	109*	79	27	u
C[C@@H]1CN([C@H](C)CO)C(=O)c2cc(N(C)C)ccc2O[C@@H]1CN(C)Cc1ccc(C(=O)Nc2ccccc2N)cc1	103*	x	x	-70	90	81	74*	94*
O=C(C[C@@H]1CC[C@H]2[C@@H](COC[C@H](O)CN2C(=O)Nc2cccc(Cl)c2)O1)NCc1ccccc1F	119*	-1	x	24	61	-20	4	24
O=C(C[C@H]1CC[C@H]2[C@@H](COC[C@@H](O)CN2CCC(F)(F)F)O1)NCc1ccc(Oc2ccccc2)cc1	108*	-1	x	x	85	11	39*	12
COc1ccc2c3c([nH]c2c1)[C@@H](CO)N(S(=O)(=O)c1cn(C)cn1)CC31CCN(CC2CCCC2)CC1	x	-1	x	-41	x	x	x	x

Screening results (PubChem BioAssay)
